Data as given in ChEMBL document CHEMBL1121399, “Synthesis of 5-[(methylthio)methyl]-2'-deoxyuridine, the corresponding sulfoxide and sulfone, and their 5'-phosphates: antiviral effects and thymidylate synthetase inhibition” (1980).
In brackets after ≈: the same amount, converted by molar mass.

Key:
Assay type in all cases: functional
Oryctolagus cuniculus [1] = species: Oryctolagus cuniculus; experiment: Tested for its antiviral activity in primary rabbit kidney (PRK) cell cultures inoculated with vaccinia virus
Oryctolagus cuniculus [2] = species: Oryctolagus cuniculus; experiment: Tested for its antimetabolic activity by measuring the concentration required for [Me-3H] dThd incorporation into host cell DNA by 50%; conditions: read-out: ID50 (the source's name)
Procedure, shortened: (§1)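 Primary rabbit kidney (PRK) cell cultures; incorporation of [methyl-3H]thymidine or [2-14C]2'-deoxyuridine into host cell DNA measured in presence of compound; value is concentration (µg/mL) reducing label incorporation by 50%; concentrations up to 400 µg/mL.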

Oryctolagus cuniculus [3] = species: Oryctolagus cuniculus; experiment: Tested for its antiviral activity in primary rabbit kidney (PRK) cell cultures inoculated with herpes simplex type 2 virus; range 0.2-0.4
Procedure, shortened: (§2)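 Primary rabbit kidney (PRK) cell cultures infected with HSV; inhibition of virus-induced cytopathogenicity scored; ID50 (µg/mL) is concentration reducing cytopathogenicity by 50%; means over three HSV-1 strains (KOS, F, McIntyre) or three HSV-2 strains (Lyons, 196, G), range across strains shown; top concentration 400 µg/mL.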

Oryctolagus cuniculus [4] = species: Oryctolagus cuniculus; experiment: Tested for its antiviral activity in primary rabbit kidney (PRK) cell cultures inoculated with herpes simplex type 1 virus; procedure, shortened: as §2
Oryctolagus cuniculus [5] = species: Oryctolagus cuniculus; experiment: Tested for its antimetabolic activity by measuring the concentration required for [2-14C]- Urd incorporation into host cell DNA by 50%; conditions: read-out: ID50 (the source's name); procedure, shortened: as §1
Oryctolagus cuniculus [6] = species: Oryctolagus cuniculus; experiment: Tested for its antiviral activity in primary rabbit kidney (PRK) cell cultures inoculated with herpes simplex type 1 virus; range 4-10; procedure, shortened: as §2
Oryctolagus cuniculus [7] = species: Oryctolagus cuniculus; experiment: Tested for its antiviral activity in primary rabbit kidney (PRK) cell cultures inoculated with herpes simplex type 2 virus; procedure, shortened: as §2

O=c1[nH]c(=O)n([C@H]2C[C@H](O)[C@@H](CO)O2)cc1I [IDOXURIDINE]
ID50 (Oryctolagus cuniculus [1]): 0.2 µg/mL (≈ 0.565 µM)
IC50 (Oryctolagus cuniculus [2]): 2.5 µg/mL (≈ 7.06 µM)
ID50 (Oryctolagus cuniculus [3]): 0.3 µg/mL (≈ 0.847 µM)
ID50 (Oryctolagus cuniculus [4]): 0.15 µg/mL (≈ 0.424 µM)
IC50 (Oryctolagus cuniculus [5]): 1.2 µg/mL (≈ 3.39 µM)

CSCc1cn([C@H]2C[C@H](O)[C@@H](CO)O2)c(=O)[nH]c1=O
ID50 (Oryctolagus cuniculus [1]): 200 µg/mL (≈ 694 µM)
ID50 (Oryctolagus cuniculus [6]): 6 µg/mL (≈ 20.8 µM)
IC50 (Oryctolagus cuniculus [2]): 100 µg/mL (≈ 347 µM)
ID50 (Oryctolagus cuniculus [7]): 4 µg/mL (≈ 13.9 µM)
IC50 (Oryctolagus cuniculus [5]): > 400 µg/mL

CS(=O)(=O)Cc1cn([C@H]2C[C@H](O)[C@@H](CO)O2)c(=O)[nH]c1=O
ID50 (Oryctolagus cuniculus [1]): 200 µg/mL (≈ 624 µM)
IC50 (Oryctolagus cuniculus [2]): 300 µg/mL (≈ 937 µM)
ID50 (Oryctolagus cuniculus [7]): >400 µg/mL
ID50 (Oryctolagus cuniculus [4]): 4 µg/mL (≈ 12.5 µM)
IC50 (Oryctolagus cuniculus [5]): > 400 µg/mL

C[S+]([O-])Cc1cn([C@H]2C[C@H](O)[C@@H](CO)O2)c(=O)[nH]c1=O (some centres not stated)
ID50 (Oryctolagus cuniculus [7]): >400 µg/mL
ID50 (Oryctolagus cuniculus [4]): >400 µg/mL
